Assay results as given in the EternaBench riboswitch data.

Test system: MS2 coat protein
Experiment: apparent Kd, MS2 coat protein; higher = weaker binding; RNA-MaP array; FMN 200 µM where present
Outline: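 Apparent Kd: the median of filtered binding-curve fits from single clusters. Designs were transcribed on Illumina sequencing-chip clusters by stalled E. coli RNA polymerase and titrated with SNAP-549-labelled MS2 coat protein from 0.7 or 1.5 nM, doubling to 3 µM, in 100 mM Tris-HCl pH 7.5, 80 mM KCl, 4 mM MgCl2, BSA, DTT, yeast tRNA and Tween-20. Each series ran without and then with constant ligand, and green signal was normalised to red-channel RNA signal and control-cluster median Fmax.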

[1] = designed as: OFF switch for flavin mononucleotide, no ligand
[2] = ligand present: flavin mononucleotide, designed as: OFF switch for flavin mononucleotide
[3] = designed as: ON switch for flavin mononucleotide, no ligand
[4] = ligand present: flavin mononucleotide, designed as: ON switch for flavin mononucleotide

Sequence | apparent Kd [1] [nM] | apparent Kd [2] [nM] | apparent Kd [3] [nM] | apparent Kd [4] [nM]
GGUUGGCGAGGAUAUACAUGAGGAUCACCCAUGUGGUCCUGUGGCUGAUCUUGCCUUUGUAGAAGGCGCGGGUC | 49.4 | 45.3 |  | 
AAGGAUCGAGGAUAUACAUAGAUACAGAUACAUGUAGACGUACAUGAGGAUCACCCAUGUAGAAGGCGAUUAUA | 72.6 | 220 |  | 
UGGUACAUCGGAGGAUAUCAUGUGAUAACAUGAGGAUCACCCAUGUCGAUGGAGACAUCGGAGAUUGAGAAGGCCGAUGUACCU |  |  | 801 | 84.2
AUCCAGCGAGGAUAUACAUAGUUUUUUUCGUUUUGUCUCGAACAUGAGGAUCACCCAUGUAGAAGGUGCUUCAC | 72.5 | 67.2 |  | 
AUAAUUUUAUAUAUCAUUUUAAUCAGAAGGCAUAACAUGAGGAUCACCCAUGUAUAUUAUUGUUAUGAGGAUAUGAUUUGGUUA | 19.1 | 78.3 |  | 
GGACAUGUCGUCUACAUGAGGAUCACCCAUGUCGAUAGACAUGAGGAUAUCGAUAAGAAUUGUAUCGAGAAGGCAUGUAGGUCC |  |  | 68.4 | 50.6
GAAAAGUGAGGAUAUGGUAAUGUAAGUAUGUAGUAUGUAAUCCAGAAGGCACAUGAGGAUCACCCAUGUAAAAG | 23 | 25.2 |  | 
AGAUGACAAAGUCAUCUUCAACGGACAUGAGGAUCACCCAUGUAGGAUAUGCUACUCAAAGAGUAGCAGAAGGACAUGUGUCUU | 35 | 193 |  | 
GUGCACAUUCGAGGAUAUCGGAGAGAGAUCGUUCGAGAAGGCGAUUCAUGAUGUAUUAUCCUGGACAUGAGGAUCACCCAUGUG |  |  | 105 | 89.3
AGUCGGCAUGAGAAGGGUUACAUGAGGAUCACCCAUGUGAUCAAAUCGUUAACAGGAUAUCAGGCGUCGGGCUUUGCCCGGAGG | 16.4 | 106 |  | 
AGUGCGUAUGUGAGGAUAUGCUGGUCCUUGGAUCAGCAGAAGGCACAUGAGGAUCACCCAUGUGGUGUCGUACA | 342 | 24.9 |  | 
UUAGCAACAUGAGGAUCACCCAUGUAGGAUAUCGCUAUUGUAAUCAUGAAACAUGAUUACAAUAGCGAGAAGGACAUAUGCUCC | 7.17 | 10.6 |  | 
AUUAAACAUGAGGAUCACCCAUGUCAACAAAGUCGAGGAUAUGGGCAAAUAAAUUAAGAACCAGAAGGCGAAUAAU |  |  | 435 | 40.5
AAUUAUUUACAGAAGGAGUAAGAUUAUGUAUUACUAGGAUAUGUUCACAUGAGGAUCACCCAUGUACUAGUAGGUUUUUUAUGU | 6.96 | 7.66 |  | 
AAGUAAGGAGGAUAUACGUCAUAGACCGCAAUAUGUCAUAGACAUGAGGAUCACCCAUGUAGAAGGCUUUAACA | 34.7 | 26.2 |  | 
CACGUCCUCACAGGAUAUGCUGGACUUUGUCCAGCAGAAGGGUGAAAACAUGAGGAUCACCCAUGUAGGACGUGUAUAUUUAAU |  |  | 1020 | 125
GUAGCAUACCGAGGAUAUUCAUAUAAUAAAUAAACAUGAGGAUCACCCAUGUGGCGAAAGCCUUGGGAGAAGGCGGAAUGCUAC |  |  | 647 | 37.3
UUUGCAUUCCGAGGAUAUUCAUAUAAUAAAUACACAUGAGGAUCACCCAUGUGGCGAUAGCCUAGGGAGAAGGCGGUUUGCUUU |  |  | 22.3 | 24
UCGUGAAUAGAGGAUAUAUUAAUAUUUAAAACAAUAGAAGGCUAAACAUGAGGAUCACCCAUGUAAAUGGUUUU | 28.1 | 116 |  | 
GGCAGACAUGAGGAUCACCCAUGUGAGGAUAUCGUCAUAGAUGCAAAAGCAUCUAUGACGAGAAGGUACAUGCC | 23.2 | 19.2 |  | 
AAAACAUGAGGAUCACCCAUGUAAAGAUCGGUUGAUGAAAGUGAGGAUAUACAAAAUUUUAUGGAGUAGAAGGCACUGGGUUGA |  |  | 67.4 | 47.7
GUAGCUAUCGGAGGAUAUUCAUAGCGGAAACGGACAUGAGGAUCACCCAUGUGGCGAAAGCCUUGGGAGAAGGCCGAUAGCUAC |  |  | 39.6 | 8.1
GUAGAGUCAGGAUAUACGAGAUCGAAAGAUCAGUAAUCCUCACAUGAGGAUCACCCAUGUAGAAGGGACUCUAC | 23.4 | 344 |  | 
AUACAUGAGGAUCACCCAUGUUACUGGGUCUAUAUAGAACGUAGAAGGAUGUAUUUACACAUAACAUAGGAUAUACUUUAUAGU | 55.2 | 41.9 |  | 
AAAGUUGGUAGGCCCUCGGAACAUGAGGAUCACCCAUGUAAGGAGGAUAUGCCCGGUACCCGCUGGCAGAAGGCCUUAUAAGAC | 6.74 | 42.5 |  | 
CCUUUUGUAUAAGGAUAUGUAACAAGGUGUAGGUUUGUAGGACUUGCGCUUACAGAAGGUAUACAUGAGGAUCACCCAUGUCGA | 29.9 | 157 |  | 
AAGACAUGAGGAUCACCCAUGUAAAGACCGGUCGAUCAAUGUGAGGAUAUACCAUAAUUGAUAGGGUAGAAGGCACUGGGUUGA |  |  | 168 | 128
UGGUACAUGAGGAUCACCCAUGUAAGAGCCCUCAUGCGAUGUAGAAGGUUAAUGCGUGUAGUGCUAAAGGAUAUACAUGAGUUU | 82.3 | 71.2 |  | 

Sequence | apparent Kd [1] [nM] | apparent Kd [2] [nM] | apparent Kd [3] [nM] | apparent Kd [4] [nM]
UCAAUAUAUCAGGAUAUGACUUUUUGUGUUAAGUCAGAAGGGAUAACAUGAGGAUCACCCAUGUGAUAUAGUGA | 52 | 58.9 |  | 
GCCUGUGAAGGAUAUACAUGAGGAUCACCCAUGUGGCGGAUAUACCCGCCGAGACCGUGUAGAAGGUCAUAGUA | 44 | 40.8 |  | 
GACAUGAGGAUCACCCAUGUCCUUCCAGAAGGCUGGCGCGCGAAACCUAAAUCAGUUCCGCGCACAGAGGAUAUGGGCAGUUGG |  |  | 72.2 | 15.9
GGGUACAUCGGAGGAUAUCAUGUAAAUACAUGAGGAUCACCCAUGUCGAUGGAGACAUCGGAGAUUGAGAAGGCCGAUGUAUCG |  |  | 157 | 9.09
GCCGGGCGAGGAUAUACAUGAGGAUCACCCAUGUAGAUCCUCCGGCGAAAGCCGGGUUGUAGAAGGCGCCCGGC | 14.9 | 25.7 |  | 
ACGACGAAAGUCGAACGAUGUACGAGAAGGACAUGAGGAUCACCCAUGUUAUCUGUAAUAGACAUGUAGGAUAUCGUACAUCGA | 8.26 | 26.6 |  | 
GUAUGAGCGAUAGGAUAUACUGAGAUUGAAUGGGUAGAAGGAUUUCUUGUGGGAAAGACAUGAGGAUCACCCAUGUCACGGACC |  |  | 291 | 148
AAACAUGUCCGAGGAUAUCUGGAAACAUUUCCAAGAGAAGGCGGACAUGAGGAUCACCCAUGUCUCUCCUCAUCAAAUCCAAAU | 9.18 | 88.9 |  | 
CGCUACAGCCAGAAGGACAUGAGGAUCACCCAUGUAGGAUAUGGGAGACGCGGUCCAGUGUAGAGAAACUACGCUACUGUAGCG |  |  | 87.3 | 73.4
AAGAUGUCAGGAUAUGCUGCUCGUCACUUGCGUGAUGAGUAGCAGAAGGGACAUGAGGAUCACCCAUGUAAAGA | 154 | 244 |  | 
CGGUCGAUGUAAGGAUAUCGACUGGAAUACAGUCGAGAAGGUACAUGAGGAUCACCCAUGUAAUCCAAUAAUAAAUAACGACCG | 12.6 | 22.5 |  | 
AGAUGACAAAGUCAUCUCGCUUUGACAUGAGGAUCACCCAUGUAGGAUAUAUUACUCAAAGAGUAAUAGAAGGACAUGUGUCUG | 49 | 155 |  | 
GUCGACCUAUUCGUCAGACUCUCACAGGAUAUACGAUACACAUGAGGAUCACCCAUGUAGAUAACGUAGAAGGGUGAUUCCGGU |  |  | 66.7 | 27.7
UGAACUCAUGUAGGAUAUGCAUGGCGAAGCUACGCAGAAGGACAUGAGGAUCACCCAUGUUCUAGCGUCUGAGUACAGAUGCAA | 148 | 118 |  | 
AAGGAUCGAGGAUAUACAUAGAUACAGAUUCAUGUAGAACUACAUGAGGAUCACCCAUGUAGAAGGCGAUCCUA | 38.4 | 291 |  | 
UAGAAGUCAGGAUAUGCAUGGCGGGACUUGCGUCGUGGCGUGCAGAAGGGACAUGAGGAUCACCCAUGUGGAGC | 116 | 169 |  | 
GGAAAUCAUGUAGGAUAUGCAUGGCGAAGCUACGCAGAAGGACAUGAGGAUCACCCAUGUUAUAGCUACCAAGUUAGGUGGCAA | 139 | 144 |  | 
GUCUUACAUGAGGAUCACCCAUGUGAGGAUAUAUGUGGUGUUGAGAAAUUGGUGUUGUAUAGAAGGCGCGUGAU | 25.5 | 24.8 |  | 
UUUAUGUAGGAGAAGGAGGACUUCAUGAGGAUCACCCAUGUGUUAGGACUUAGGAUAUUUGACGACAUGAGGAUCACCCAUGUG |  |  | 64.3 | 56.5
CCAGAGUGAGGAUAUGCAUAAAGGUGCUGUCCCGUGGCUUGACAUGAGGAUCACCCAUGUAGAAGGUGCGUUGU | 48.7 | 40.3 |  | 
CAGCUGAAUGUGAGGAUAUGUCUAGCUUCGGCUAGACAGAAGGCACAUGAGGAUCACCCAUGUCUCAACAGCUG | 36.7 | 488 |  | 
GGGCUCGGAGGAUAUACAUGAGGAUCACCCAUGUAUCUGGGUCUUAUUGGGCUCGGGUGUAGAAGGCUGGGUCU | 13.9 | 15.5 |  | 
UAAGUAUGUUGAGGAUAUUAUGUUUGGUGAGAUGACAUGAGGAUCACCCAUGUGUUAUCAGUUCUUAAGAAGGCAACAUACUUA |  |  | 25.7 | 17.8
CGCAAGUAUACAUGAGGAUCACCCAUGUCAAUCAUGGUAUUCAGAAGGUACAAUUCAAUAUAUAGUAAGGAUAUGAAAUUUGCG |  |  | 107 | 112
AUCAGCUCGUCAGGAUAUACGUCACUGCGUCAGCAGUGUGGUAAGAACACAUGAGGAUCACCCAUGUAGAAGGGACGAGCUGAU | 6.31 | 7.81 |  | 
CUAUACAUAUCAGGAUAUCAUCGCGUGGAUUAACCCUGUGAUUACAUGAGGAUCACCCAUGUGCUUGAGAAGGGAUUACUAUUU | 33.7 | 152 |  | 
UGUCGGAGCAGAGGAUAUUACAUGAGGAUCACCCAUGUAUGAACCAAUAGCUGGAAACAGCAAUGUAAGAAGGCUGCUCCGUCA | 11.9 | 167 |  | 
